Assay results gathered from unrelated publications.
Lines come from different studies, so protocols differ. Values after ≈ are worked out from the molar mass of the structure shown.
Organism: Candida albicans

Structure (SMILES) | test | test system | setting | measurement | value
CCCS(=O)(=O)Oc1cc(C=NNC(=O)CSc2nc3c(C)cccc3c(=O)n2-c2ccccc2)ccc1OC | microbial growth, well diffusion | – | 20 µg/mL | inhibition zone | 2 mm
COc1ccc(N=Nc2c(N)nn3c(-c4ccco4)cc(-c4ccc(OCc5ccccc5)cc4)nc23)cc1 | microbial killing, broth dilution | ATCC10231 | – | MFC | 62.5 µg/mL (≈ 121 µM)
C[C@@H]1[C@H](O)[C@@H](C)/C=C/C=C/C=C/C=C/C=C/C=C/C=C/[C@H](O[C@@H]2O[C@H](C)[C@@H](O)[C@H](N)[C@@H]2O)C[C@@H]2O[C@](O)(C[C@@H](O)C[C@@H](O)[C@H](O)CC[C@@H](O)C[C@@H](O)CC(=O)O[C@H]1C)C[C@H](O)[C@H]2C(=O)O | microbial growth, broth dilution | SP3931 | 48 h | MIC | < 0.25 µM
OC(Cn1cncn1)(Cn1cncn1)c1ccc(F)cc1F | microbial growth, broth dilution | SN152 | 24 h | MIC | 2 µg/mL
CC(=O)N1CCN(c2ccc(OCC3COC(Cn4ccnc4)(c4ccc(Cl)cc4Cl)O3)cc2)CC1 (stereo not shown) | microbial growth, broth dilution | SP3931 | 48 h | MIC | 2 µM
CCS(=O)(=O)Oc1ccc(C=NNC(=O)CSc2nc3ccc(Cl)cc3c(=O)n2-c2ccccc2)cc1OC | microbial growth, well diffusion | – | 20 µg/mL | inhibition zone | 2 mm
CCCCCCCCCCCC(=O)ON=C1C=CC(=C(C#N)c2ccccc2)C=C1 | microbial killing, broth dilution | ATCC10231 | 48 h | MFC | 512 µg/mL (≈ 1270 µM)
CC(=O)N1CCN(c2ccc(OCC3COC(Cn4ccnc4)(c4ccc(Cl)cc4Cl)O3)cc2)CC1 (stereo not shown) | microbial growth, well diffusion | MTCC227 | 1000 µg/mL, 18 h | inhibition zone | 24 mm
CS(=O)(=O)Oc1ccc(C=NNC(=O)CSc2nc3ccc(Cl)cc3c(=O)n2-c2ccccc2)cc1 | microbial growth, well diffusion | – | 20 µg/mL | inhibition zone | 2 mm
Cc1ccc(N=Nc2c(N)nn3c(-c4ccc(Cl)cc4Cl)cc(-c4ccc(OCc5ccccc5)cc4)nc23)cc1 | microbial killing, broth dilution | ATCC10231 | – | MFC | 62.5 µg/mL (≈ 108 µM)
C#CCON=C1C=CC(=C(C#N)c2ccccc2)C=C1 | microbial killing, broth dilution | ATCC10231 | 48 h | MFC | 32 µg/mL (≈ 123 µM)
CCS(=O)(=O)Oc1ccc(C=NNC(=O)CSc2nc3c(C)cccc3c(=O)n2-c2ccccc2)cc1 | microbial growth, well diffusion | – | 20 µg/mL | inhibition zone | 3 mm
Cc1ccc(N=Nc2c(N)nn3c(-c4ccc(C)cc4)cc(-c4ccc(OCc5ccccc5)cc4)nc23)cc1 | microbial killing, broth dilution | ATCC10231 | – | MFC | 125 µg/mL (≈ 238 µM)
C=CC(=O)ON=C1C=CC(=C(C#N)c2ccccc2)C=C1 | microbial killing, broth dilution | ATCC10231 | 48 h | MFC | 4 µg/mL (≈ 14.5 µM)
COc1ccc(N=Nc2c(N)nn3c(-c4ccc(Cl)cc4Cl)cc(-c4ccc(OCc5ccccc5)cc4)nc23)cc1 | microbial killing, broth dilution | ATCC10231 | – | MFC | 250 µg/mL (≈ 420 µM)
COc1cc(C=NNC(=O)CSc2nc3c(C)cccc3c(=O)n2-c2ccccc2)ccc1OS(C)(=O)=O | microbial growth, well diffusion | – | 20 µg/mL | inhibition zone | 3 mm
OC(Cn1cncn1)(Cn1cncn1)c1ccc(F)cc1F | microbial growth, broth dilution | 56452 | 48 h | MIC | 1 µM
C[C@@H]1[C@H](O)[C@@H](C)/C=C/C=C/C=C/C=C/C=C/C=C/C=C/[C@H](O[C@@H]2O[C@H](C)[C@@H](O)[C@H](N)[C@@H]2O)C[C@@H]2O[C@](O)(C[C@@H](O)C[C@@H](O)[C@H](O)CC[C@@H](O)C[C@@H](O)CC(=O)O[C@H]1C)C[C@H](O)[C@H]2C(=O)O | microbial growth, well diffusion | – | 20 µg/mL | inhibition zone | 4 mm
COc1ccc(N=Nc2c(N)nn3c(-c4ccc(C)cc4)cc(-c4ccc(OCc5ccccc5)cc4)nc23)cc1 | microbial killing, broth dilution | ATCC10231 | – | MFC | 125 µg/mL (≈ 231 µM)
